The text below walks through data of BindingDB's records for doi:10.1021/acsmedchemlett.1c00308 (Uniformed Services University of The Health Sciences, 2021).

Where only a bound is given, the exact number is not on record here.

For this assay, the system named is ERG (ERG oncoprotein, ETS transcription factor) in VCaP cells. The experiment in a line: Inhibition of ERG in human VCaP cells after 48 hrs by Western blotting analysis. In short, it runs like this: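 In VCaP prostate cancer cells, ERG and RIOK2 protein levels were measured by Western blot after treatment. IC50 values were derived from the concentration-response of protein inhibition.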
A general note: In western blotting, separated proteins are transferred to a membrane and probed.

With `O=S(=O)(O)c1cccc2c(S(=O)(=O)O)cccc12`, the IC50 (as a rule, the point on the concentration scale where inhibition reaches its midpoint) was greater than 500 nM.

Turning to `Oc1ccc2ccccc2c1/N=N/c1nccs1` [DNDI1417016], the IC50 turned out to be 310 nM.
